The list is not random: actives were taken first. Their share in the collection is about 2.2%.
VIM-2 inhibitor: VIM-2 metallo-beta-lactamase inhibitors, primary screen, biochemical, epi-absorbance readout, Pseudomonas aeruginosa enzyme; purified VIM-2, nitrocefin hydrolysis, epi-absorbance fluorescence; inhibition, % at 5.6 µM; 290,000 tested, 0.89% active;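 active means inhibition above the mean of all tested compounds plus 3 SD, cutoff set per screening run, cut at about 7.5% in these data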;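 further: red hydrolysis product quenches plate fluorescence so inhibitors raise well fluorescence; 0% = enzyme with DMSO and 100% = DMSO without enzyme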
MLLE-PAM2 inh: inhibitors of PABP1 MLLE–PAM2 peptide binding, primary screen, biochemical, fluorescence polarization, FITC-PAM2, GST-MLLE | Polyadenylate-binding protein 1 (Homo sapiens), P11940 | inhibition, % at 20 µM | 360,000 tested, 0.36% active | AID 588489, 2011; in the data active means inhibition above about 35%, passing the limit was not always enough;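 further: plate controls were DMSO wells with GST-MLLE for no effect and wells lacking GST-MLLE protein for full effect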
IMP-1 inh-1: IMP-1 metallo-beta-lactamase inhibitors, primary screen, biochemical, epi-absorbance readout, Pseudomonas aeruginosa enzyme; metallo-beta-lactamase IMP-1 (Pseudomonas aeruginosa); purified IMP-1, nitrocefin hydrolysis, epi-absorbance fluorescence; inhibition, % at 5.6 µM; 290,000 tested, 0.45% active; AID 1556, 2009;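 active means inhibition above the mean plus 3 SD of all compounds in the same screening run, cut at about 4.5% in these data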;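 further: 0% = IMP-1 with DMSO and 100% = DMSO wells lacking enzyme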
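System: Purified IMP-1 | Read-out basis: Percent enzyme inhibition | Controls: IMP-1 with DMSO as 0%, enzyme-free DMSO as 100% | Replicates: One well per compound | Doses: 5.6 µM nominal single concentration | Detection: Epi-absorbance fluorescence, 480 nm excitation, 530 nm emission | Incubation: 25 °C, 15 min preincubation, 25 min reaction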
eIF4H inh: human eIF4H binding inhibitors, primary screen, translation initiation inhibitor project, biochemical, uHTS, fluorescence polarization; inhibition, % at 35 µM; AID 2012, 2009; Eukaryotic translation initiation factor 4H (Homo sapiens), Q15056; eIF4H fluorescence polarization binding assay; 290,000 tested, 0.94% active;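 further: calls also rest on retests at 20 µM and on dose response follow-up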
PABP polyA inh: PABP poly(A) RNA binding inhibitors, primary screen, biochemical, fluorescence polarization, uHTS. 290,000 tested, 1% active. calls only at 35 µM;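 further: calls also rest on retests at 20 µM and on dose response follow-up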
IMP-1 inh-2: IMP-1 metallo-beta-lactamase inhibitors, confirmation, selectivity assay for selective VIM-2 inhibitor project, biochemical, epi-absorbance readout, triplicate; shares compounds with VIM-2 inhibitor; purified IMP-1, nitrocefin hydrolysis, epi-absorbance fluorescence; inhibition, % at 5.6 µM; 1,300 tested, under 10 active;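 further: 0% = enzyme with vehicle and 100% = vehicle without enzyme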
VIM-2 FRET inh: VIM-2 inhibitors in FRET format, confirmation, artefact control for selective VIM-2 inhibitor project, biochemical, epi-absorbance artifact exclusion; shares compounds with VIM-2 inhibitor; 1,300 tested, 23% active; AID 1857, 2009; inhibition, % at 5.6 µM; purified VIM-2, CCF2 FRET substrate hydrolysis;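 active means inhibition above the mean of all tested compounds plus 3 SD, cut at about 19% in these data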;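 further: 0% = VIM-2 plus DMSO and 100% = no enzyme wells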
TEM-1 counter: TEM-1 serine beta-lactamase inhibitors, counter-screen for VIM-2 inhibitor project, biochemical, epi-absorbance, HTS | Purified TEM-1, nitrocefin hydrolysis, epi-absorbance fluorescence | 1,300 tested, 3% active | AID 1866, 2009 | inhibition, % at 5.6 µM | shares compounds with VIM-2 inhibitor;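 active means inhibition above that campaign's mean inhibition plus 3 SD, cut at about 0.46% in these data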;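 further: 0% = TEM-1 with DMSO and 100% = TEM-1 with 100 µM potassium clavulanate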
Target sequence (P62593 whole entry, looked up): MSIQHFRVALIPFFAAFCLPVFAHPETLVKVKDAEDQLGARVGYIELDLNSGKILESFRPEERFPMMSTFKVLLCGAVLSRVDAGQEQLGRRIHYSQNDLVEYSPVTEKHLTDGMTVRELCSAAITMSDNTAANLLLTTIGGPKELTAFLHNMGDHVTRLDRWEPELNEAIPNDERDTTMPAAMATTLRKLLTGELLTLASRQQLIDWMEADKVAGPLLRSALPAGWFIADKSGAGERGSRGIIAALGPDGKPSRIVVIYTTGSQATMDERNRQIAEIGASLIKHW
VIM-2 confirm 2: VIM-2 metallo-beta-lactamase inhibitors, confirmation, biochemical, epi-absorbance, hits shared with IMP-1 screen; shares compounds with VIM-2 inhibitor; purified VIM-2, nitrocefin hydrolysis; 1,300 tested, 96% active; inhibition, % at 5.6 µM;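 active means inhibition of the VIM-2 beta-lactamase enzyme above about 11% from the earlier first-round screen, limit read from the data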;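 further: 0% = VIM-2 with DMSO and 100% = buffer wells without enzyme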
Active calls of the source: *; i = inactive; ? = inconclusive; . = no result given; + = active, no number. Unless noted, how the calls were made is not given here.

SMILES	VIM-2 inhibitor	MLLE-PAM2 inh	IMP-1 inh-1	eIF4H inh	PABP polyA inh	IMP-1 inh-2	VIM-2 FRET inh	TEM-1 counter	VIM-2 confirm 2
CC(=C/C(=O)O)/C=C/c1ccc([N+](=O)[O-])cc1	14*	-4	-3	-10	i	-3	0	-5	7
CCOC(=O)c1sc(NC(=O)C2CCC2)cc1C	-2	3	-3	-13	i	.	.	.	.
Cc1ccc(OCC(=O)OCC(=O)NC2CCCCCC2)cc1C	.	0	.	.	.	.	.	.	.
Oc1ccc(CCNc2c3ccccc3nc3ccccc23)cc1O	17*	-6	-5	2	i	-4	0	-6	21*
c1ccc2c(Nc3ccc4c(c3)OCCO4)c3c(nc2c1)CCCC3	15*	-6	-1	-8	i	-3	-5	-2	23*
COCCNc1cc(C)c(C#N)c2nc3ccccc3n12	26*	-2	0	26	i	-3	-10	-6	39*
O=[N+]([O-])c1cc([N+](=O)[O-])c(Oc2ccc(Br)cc2Br)cc1NN1CCCCC1	-3	-2	-4	-7	i	.	.	.	.
O=C(O)CSC1CC(=O)N(c2cccc(Cl)c2)C1=O (stereo not drawn)	1	34	1	-10	i	.	.	.	.
O=C(C1CC(=O)N(C2CCCC2)C1)N1CCN(c2cccc(Cl)c2)CC1 (stereo not drawn)	-1	0	-1	-3	i	.	.	.	.
O=C(C1CCN(c2ncnc3c2sc2cccc(F)c23)CC1)N1CCCC1	13*	.	-4	-14	i	-2	3	-7	27*
Cc1cccc(C(=O)NC(=S)Nc2ccc(S(=O)(=O)N3CCN(C)CC3)cc2)c1	38*	30	-3	12	i	-2	3	-9	69*
CCOc1cc(S(=O)(=O)N2CCCC2)c(C)cc1C	-3	-1	-2	-1	i	.	.	.	.
CN1C(=O)/C(=C2\SC(N3CCCCCC3)=NC2=O)c2ccccc21	13*	4	-3	-4	i	-4	-7	-9	26*
O=C(CSc1nnc(NC(=O)c2ccccc2F)s1)NC1CCCC1	13*	-5	-3	-21	i	-3	24*	-5	15*
Cc1sc2c(c1C)C(=O)/C(=C\Nc1ccccn1)S(=O)(=O)N2C	-3	12	-4	1	i	.	.	.	.
Clc1ccc(-c2csc(=Nc3cccnc3)n2CCCn2ccnc2)cc1Cl	30*	-1	-1	15	i	-3	-28	-8	35*
Cn1c(=O)c2c(n(Cc3ccccc3)c1=O)NC(=O)C2CC(=O)NCc1cccc(Cl)c1 (stereo not drawn)	-1	4	-2	-2	i	.	.	.	.
Cc1cc(=O)oc2c3c(cc(OCC(=O)N4CCC[C@H]4C(=O)O)c12)OC(C)(C)CC3	26*	15	-2	1	i	-3	46*	-3	29*
CCC(CO)Nc1ccc(-c2nn(C)c(=O)c3ccccc23)cc1[N+](=O)[O-] (stereo not drawn)	25*	13	-1	-4	i	-4	-2	-8	45*
O=C1c2ccccc2-c2onc3c(N4CCN(CCO)CC4)cc(N4CCN(C(=O)c5ccco5)CC4)c1c23	14*	-76	1	83*	+	-2	-10	-11	18*
c1ccc(CNc2c3ccccc3nc3ccccc23)cc1	22*	-7	-2	3	i	-3	1	-5	32*
COc1cc(/C=N/N2CCN(Cc3ccc(C)cc3)CC2)cc(OC)c1O	22*	16	-8	2	i	-6	-8	-9	32*
CSc1nc(SCC(=O)O)c2c3c(sc2n1)COC(C)(C)C3	17*	2	-4	-16	i	-3	43*	-6	25*
Cc1ccc(S(=O)(=O)N(CC(=O)Nc2cccnc2)c2ccccc2C)cc1	-2	9	-3	12	i	.	.	.	.
CCc1cc(=O)oc2c(C)c(OCC(=O)NCCCn3ccnc3)ccc12	23*	-5	0	3	i	-3	-1	-7	34*
SMILES	VIM-2 inhibitor	MLLE-PAM2 inh	IMP-1 inh-1	eIF4H inh	PABP polyA inh	IMP-1 inh-2	VIM-2 FRET inh	TEM-1 counter	VIM-2 confirm 2
CC(C)Oc1ccc(Cn2c(-c3ccco3)n[nH]c2=S)cc1	16*	-19	-6	-10	i	-3	45*	-10	27*
Nn1c(SCC(=O)Nc2c(Cl)cccc2Cl)nncc1=O	.	5	.	.	.	.	.	.	.
Cc1c(C(=O)O)sc(S(=O)(=O)N2CCN(C(=O)Cc3ccc(F)cc3)CC2)c1C(=O)O	.	11	.	.	.	.	.	.	.
Cc1cc(NCCOCCO)n2c(nc3ccccc32)c1C#N	33*	-4	-3	13	i	-4	-9	-4	50*
COc1ccc(Nc2nc(N3CCN(C)CC3)nc3ccccc23)c(OC)c1	16*	7	-1	-9	i	-3	0	-7	28*
COc1ccccc1C(=O)C1CCCN(Cc2cn[nH]c2C2CCCCC2)C1 (stereo not drawn)	-3	0	-3	-8	i	.	.	.	.
COc1ccccc1-c1nc(C#N)c(NCCCn2ccnc2)o1	18*	-8	-1	1	i	-4	-6	-5	35*
O=C(CCCN1C(=O)/C(=C\c2cccs2)SC1=S)Nc1cccc(C(=O)O)c1	-3	4	-4	7	i	.	.	.	.
CC(=O)Nc1cccc(NC(=O)CSc2ncc(C(=O)Nc3ccc(F)cc3)c(=O)n2C)c1	.	11	.	.	.	.	.	.	.
CN(C)C(=O)c1ccc(Nc2nc(-c3cccs3)nc3ccccc23)cc1	22*	-34	-1	-6	i	-3	0	-7	25*
CNC(=S)N/N=C(\C)c1ccc(-n2ccnc2)cc1	23*	31	1	2	i	-4	-15	-7	43*
O=C1c2ccccc2-c2onc3ccc(N4CCCC4)c1c23	14*	i	2	?	i	4	4	2.9*	25*
COc1ccc(NC(=O)C2(C)Cc3c(-c4ccc(C(N)=O)cc4)ccnc3O2)cn1 (stereo not drawn)	.	31	.	.	.	.	.	.	.
